Data taken from ChEMBL document CHEMBL4814031, “In pursuit of a selective hepatocellular carcinoma therapeutic agent: Novel thalidomide derivatives with antiproliferative, antimigratory and STAT3 inhibitory properties” (Eur J Med Chem, 2021).
The source made the active and inactive calls. No cut-off for these calls is given here.

What was measured:
BMOL-T [1] = test: (§1) Antiproliferative activity against mouse BMOL-T cells assessed as cell growth inhibition at 10 uM measured every 4 hrs for 3 days by IncuCyte zoom live cell analysis relative to control; type: functional; conditions: time 3.0 day
[2] = Antiproliferative activity against mouse BMOL-T cells assessed as cell growth by measuring doubling time at 10 uM measured every 4 hrs for 3 days by IncuCyte zoom live cell analysis (reference value: 14.3 to 15 hrs); type: functional; conditions: time 3 day
[3] = Antiproliferative activity against mouse BMOL-NT cells assessed as cell growth by measuring doubling time at 10 uM measured every 4 hrs for 3 days by IncuCyte zoom live cell analysis (reference value: 18 to 19 hrs); type: cell-based; conditions: 72 h, time 3 day
[4] = Antiproliferative activity against mouse BMOL-T cells assessed as change in doubling time at 10 uM measured every 4 hrs for 3 days by IncuCyte zoom live cell analysis relative to control; type: functional; conditions: time 3 day
[5] = Antiproliferative activity against mouse BMOL-NT cells assessed as cell growth inhibition at 10 uM measured every 4 hrs for 3 days by IncuCyte zoom live cell analysis relative to control; type: cell-based; conditions: time 3 day; for Activity: bmol-nt, 72 h, 10 µM
[6] = Selectivity for antiproliferative activity against mouse BMOL-T cells over mouse BMOL-NT cells at 10 uM measured every 4 hrs for 3 days by IncuCyte zoom live cell analysis; conditions: time 3 day
[7] = Antiproliferative activity against mouse BMOL-NT cells assessed as change in doubling time at 10 uM measured every 4 hrs for 3 days by IncuCyte zoom live cell analysis relative to control; type: cell-based; conditions: 72 h, time 3 day
[8] = Antimigratory activity against mouse BMOL-T cells assessed as inhibition of cell migration at 10 uM incubated for 16 hrs by scratch wound healing assay relative to control; type: functional
Method in brief: (§2)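 Wound healing in BMOL-T cells plated at 20,000/well in supplemented Williams' E medium and grown 24 h. Wounds made with a Woundmaker, then medium replaced with fresh medium holding compound or 0.1% DMSO vehicle. Live-cell imaging every 2 h over 24 h, read as average wound width (µm). n = 3, SEM.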

[9] = target: Transcription factor p65 (Mus musculus) (UniProt Q04207); test: Inhibition of NFkB p65 phosphorylation in mouse BMOL-T cells assessed as change in phosphorylated p65 level at 10 uM incubated for 6 hrs by immunofluorescent assay relative to control; type: cell-based; design: scale not given: the % may be the effect or the level left
Sequence of Transcription factor p65 (Mus musculus) (Q04207 whole entry): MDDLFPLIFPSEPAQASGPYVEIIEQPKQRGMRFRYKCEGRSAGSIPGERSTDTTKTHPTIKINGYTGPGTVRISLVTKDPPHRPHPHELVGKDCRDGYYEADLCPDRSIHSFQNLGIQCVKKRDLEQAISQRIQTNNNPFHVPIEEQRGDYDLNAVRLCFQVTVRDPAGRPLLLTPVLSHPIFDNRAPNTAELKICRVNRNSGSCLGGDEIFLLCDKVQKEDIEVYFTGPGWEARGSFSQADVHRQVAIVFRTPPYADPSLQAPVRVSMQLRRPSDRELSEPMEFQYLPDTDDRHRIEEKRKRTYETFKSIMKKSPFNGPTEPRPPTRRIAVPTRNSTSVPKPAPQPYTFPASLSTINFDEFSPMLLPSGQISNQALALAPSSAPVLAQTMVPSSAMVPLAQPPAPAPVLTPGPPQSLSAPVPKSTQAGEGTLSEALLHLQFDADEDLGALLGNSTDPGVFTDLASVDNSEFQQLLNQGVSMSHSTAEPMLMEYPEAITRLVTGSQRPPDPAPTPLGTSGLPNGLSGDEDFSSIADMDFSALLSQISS
Method in brief: (§3)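 BMOL cells in supplemented Williams' E medium were treated 6 h with compound or 0.1% DMSO vehicle. Fixed in 4% PFA, permeabilised with 0.1% Triton X-100, blocked, then incubated 18 h with anti-phospho-p65, -Akt or -STAT3, then secondary antibody 1 h and Hoechst. High-content imaging of per-cell intensity and nuclear:whole-cell ratio. Mean of two experiments, SD.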

[10] = Selectivity for antiproliferative activity against mouse BMOL-T cells over mouse BMOL-NT cells at 26 uM measured every 4 hrs for 3 days by IncuCyte zoom live cell analysis; conditions: time 3 day
[11] = as §1; type: functional; conditions: 72 h, time 3 day
[12] = target: T1, Signal transducer and activator of transcription 3 (Mus musculus, UniProt P42227); test: Inhibition of STAT3 phosphorylation in mouse BMOL-NT cells assessed as change in phosphorylated STAT3 level at 10 uM incubated for 6 hrs by immunofluorescence assay relative to control; type: cell-based; design: scale not given: the % may be the effect or the level left; method in brief: as §3
T1 sequence (P42227 whole entry): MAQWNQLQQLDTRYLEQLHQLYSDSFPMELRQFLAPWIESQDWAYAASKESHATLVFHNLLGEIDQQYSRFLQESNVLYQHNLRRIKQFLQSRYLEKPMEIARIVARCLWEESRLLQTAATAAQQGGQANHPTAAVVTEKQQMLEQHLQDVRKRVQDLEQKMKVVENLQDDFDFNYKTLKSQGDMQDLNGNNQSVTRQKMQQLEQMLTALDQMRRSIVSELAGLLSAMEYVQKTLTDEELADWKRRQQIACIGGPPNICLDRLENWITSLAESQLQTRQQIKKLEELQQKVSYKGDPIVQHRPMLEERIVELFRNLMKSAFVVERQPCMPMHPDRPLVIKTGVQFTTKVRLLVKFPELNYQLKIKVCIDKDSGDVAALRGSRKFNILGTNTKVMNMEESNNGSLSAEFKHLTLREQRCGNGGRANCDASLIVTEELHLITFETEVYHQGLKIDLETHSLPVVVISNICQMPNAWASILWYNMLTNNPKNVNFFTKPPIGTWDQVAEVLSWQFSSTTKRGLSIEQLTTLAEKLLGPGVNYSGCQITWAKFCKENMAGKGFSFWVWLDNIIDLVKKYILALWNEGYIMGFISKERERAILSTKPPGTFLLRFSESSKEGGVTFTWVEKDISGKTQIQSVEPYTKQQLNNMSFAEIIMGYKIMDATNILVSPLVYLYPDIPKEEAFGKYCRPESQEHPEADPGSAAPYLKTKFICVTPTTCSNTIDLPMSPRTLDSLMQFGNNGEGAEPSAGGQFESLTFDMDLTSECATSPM

[13] = Antiproliferative activity against mouse BMOL-NT cells assessed as cell growth inhibition at >10 uM measured every 4 hrs for 3 days by IncuCyte zoom live cell analysis; type: cell-based; conditions: 72 h, time 3 day
BMOL-T [14] = test: (§4) Antiproliferative activity against mouse BMOL-T cells assessed as minimum concentration required for cell growth inhibition measured every 4 hrs for 3 days by IncuCyte zoom live cell analysis; type: functional; conditions: time 3.0 day
Method in brief: (§5)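 Dose series for BMOL-T proliferation: cells plated at 1000/well, compound added from 2× solutions (final 0.1% DMSO), imaged every 4 h for 3 days. Doubling time from the log-phase linear part of a log confluence vs time curve, expressed as % change over vehicle. n = 3, SEM.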

[15] = as §4; type: functional; conditions: time 3 day; method in brief: as §5
[16] = Inhibition of Akt phosphorylation in mouse BMOL-NT cells assessed as change in nuclear phosphorylated Akt level at 10 uM incubated for 6 hrs by immunofluorescent assay relative to control; type: subcellular, Nucleus; design: scale not given: the % may be the effect or the level left; method in brief: as §3
BMOL-T [17] = test: Inhibition of Akt phosphorylation in mouse BMOL-T cells assessed as change in phosphorylated Akt level at 10 uM incubated for 6 hrs by immunofluorescent assay relative to control; type: cell-based; design: scale not given: the % may be the effect or the level left; method in brief: as §3
BMOL-T [18] = test: Antimigratory activity against mouse BMOL-T cells assessed as inhibition of cell migration at 10 uM incubated for 24 hrs by scratch wound healing assay; type: functional, cell-based; method in brief: as §2
[19] = Inhibition of Akt phosphorylation in mouse BMOL-NT cells assessed as change in phosphorylated Akt level at 10 uM incubated for 6 hrs by immunofluorescent assay relative to control; type: cell-based; design: scale not given: the % may be the effect or the level left; method in brief: as §3
Transcription factor p65 [20] = target: T2, Transcription factor p65 (Mus musculus, UniProt Q04207); test: Inhibition of NFkB p65 phosphorylation in mouse BMOL-NT cells assessed as change in phosphorylated p65 level at 10 uM incubated for 6 hrs by immunofluorescent assay relative to control; type: cell-based; design: scale not given: the % may be the effect or the level left; method in brief: as §3
T2 sequence (Q04207 whole entry): as the sequence (Q04207 whole entry) above

[21] = target: Transcription factor p65 (Mus musculus) (UniProt Q04207); test: Inhibition of NFkB p65 nuclear translocation in mouse BMOL-T cells assessed as change in nuclear p65 level at 10 uM incubated for 6 hrs by immunofluorescent assay relative to control; type: subcellular; design: scale not given: the % may be the effect or the level left; conditions: Nucleus; method in brief: as §3
[22] = target: Signal transducer and activator of transcription 3 (Mus musculus) (UniProt P42227); test: Inhibition of STAT3 phosphorylation in mouse BMOL-T cells assessed as change in nuclear phosphorylated STAT3 level at 10 uM incubated for 6 hrs by immunofluorescence assay relative to control; type: subcellular; design: scale not given: the % may be the effect or the level left; conditions: Nucleus; method in brief: as §3
Sequence of Signal transducer and activator of transcription 3 (Mus musculus) (P42227 whole entry): as the sequence (P42227 whole entry) above

Transcription factor p65 [23] = target: T2, Transcription factor p65; test: Inhibition of NFkB p65 nuclear translocation in mouse BMOL-NT cells assessed as change in nuclear p65 level at 10 uM incubated for 6 hrs by immunofluorescent assay relative to control; type: subcellular, Nucleus; design: scale not given: the % may be the effect or the level left; method in brief: as §3
[24] = target: Signal transducer and activator of transcription 3 (Mus musculus) (UniProt P42227); test: Inhibition of STAT3 phosphorylation in mouse BMOL-T cells assessed as change in phosphorylated STAT3 level at 10 uM incubated for 6 hrs by immunofluorescence assay relative to control; type: cell-based; design: scale not given: the % may be the effect or the level left; method in brief: as §3
BMOL-T [25] = test: Inhibition of Akt phosphorylation in mouse BMOL-T cells assessed as change in nuclear phosphorylated Akt level at 10 uM incubated for 6 hrs by immunofluorescent assay relative to control; type: subcellular; design: scale not given: the % may be the effect or the level left; conditions: Nucleus; method in brief: as §3
[26] = target: T1, Signal transducer and activator of transcription 3; test: Inhibition of STAT3 phosphorylation in mouse BMOL-NT cells assessed as change in nuclear phosphorylated STAT3 level at 10 uM incubated for 6 hrs by immunofluorescence assay relative to control; type: subcellular, Nucleus; design: scale not given: the % may be the effect or the level left; method in brief: as §3
BMOL-T [27] = test: Effect on STAT3 expression in mouse BMOL-T cells at 10 uM by AlphaLISA assay; type: functional, cell-based
Method in brief: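 AlphaLISA in BMOL-T cells treated at 10 µM with 0.1% DMSO vehicle as control. Read as normalised fluorescence for total STAT3, or as the ratio of total STAT3 to p-STAT3. n ≥ 3, SEM. Significance by ANOVA with Dunnett's test.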

O=C1CCC(N2C(=O)c3cccc(Nc4ccc(O)cc4)c3C2=O)C(=O)N1 (configuration not stated)
Activity (BMOL-T [1]): Active

CC(C)c1ccc(Cc2cccc3c2C(=O)N(C2CCC(=O)NC2=O)C3=O)cc1 (configuration not stated)
Time [2]: 17 h
Time [3]: 17.5 h
Activity [4]: 17%

O=C1CCC(N2C(=O)c3cccc(Sc4ncccn4)c3C2=O)C(=O)N1 (configuration not stated)
Activity [5]: Non-Toxic

CNC(=O)c1cc(Oc2ccc(NC(=O)Nc3ccc(Cl)c(C(F)(F)F)c3)cc2)ccn1 [SORAFENIB]
Selectivity ratio [6]: 2.1
Activity [7]: 181%
Time [2]: 71 h
Time [3]: 50 h
Activity [4]: 382%

CC(C)c1ccc(Oc2cccc3c2C(=O)N(C2CCC(=O)NC2=O)C3=O)cc1 (configuration not stated)
Time [2]: 15.4 h
Time [3]: 17.5 h
Activity [4]: 5%

COc1ccc(Sc2cccc3c2C(=O)N(C2CCC(=O)NC2=O)C3=O)cc1 (configuration not stated)
Activity [5]: Toxic

O=C1CCC(N2C(=O)c3cccc(Sc4ccc(C(F)(F)F)cn4)c3C2=O)C(=O)N1 (configuration not stated)
Activity (BMOL-T [1]): inactive

CCCc1ccc(Nc2cccc3c2C(=O)N(C2CCC(=O)NC2=O)C3=O)cc1 (configuration not stated)
Activity (BMOL-T [1]): Active

CC(C)Oc1ccc(Nc2cccc3c2C(=O)N(C2CCC(=O)NC2=O)C3=O)cc1 (configuration not stated)
Activity (BMOL-T [1]): Active

O=C1CCC(N2C(=O)c3cccc(Sc4ccc5ccccc5n4)c3C2=O)C(=O)N1 (configuration not stated)
Activity [5]: Non-Toxic

Cc1ccc(Sc2cccc3c2C(=O)N(C2CCC(=O)NC2=O)C3=O)cc1 (configuration not stated)
Time [3]: 19.3 h

O=C1CCC(N2C(=O)c3ccccc3C2=O)C(=O)N1 (configuration not stated) [THALIDOMIDE]
Time [2]: 15 h
Time [3]: 18 h

CC(C)(C)c1ccc(Nc2cccc3c2C(=O)N(C2CCC(=O)NC2=O)C3=O)cc1 (configuration not stated)
Selectivity ratio [6]: 23
inhibition at 10 µM [8]: 94%
Activity [9]: -7%
Selectivity ratio [10]: 3
inhibition at 10 µM [11]: 31%
Activity [12]: -4%
Activity [13]: Toxic
Activity (BMOL-T [14]): Dose-Dependent Effect
MAC [15]: 4 µM
Activity [16]: -10%
Activity (BMOL-T [17]): 4%
Activity (BMOL-T [18]): Active
Activity [19]: 4%
Activity (Transcription factor p65 [20]): -1%
Activity [21]: -9%
Activity [22]: -10%
Activity (Transcription factor p65 [23]): -11%
Activity [24]: -7%
Activity (BMOL-T [25]): 4%
Activity [26]: -13%
Activity (BMOL-T [27]): inactive

O=C1CCC(N2C(=O)c3cccc(Nc4ccc5c(c4)CCCC5)c3C2=O)C(=O)N1 (configuration not stated)
Activity (BMOL-T [1]): Active
inhibition at 72 h, 10 µM ([5]; BMOL-NT cells): ≤ 10%

CC(C)c1ccc(Nc2cccc3c2C(=O)N(C2CCC(=O)NC2=O)C3=O)cc1 (configuration not stated)
Time [2]: 16.3 h
Time [3]: 17.3 h
Activity [4]: 19%

O=C1CCC(N2C(=O)c3cccc(Nc4ccccc4)c3C2=O)C(=O)N1 (configuration not stated)
Time [2]: 14.3 h
Time [3]: 17.4 h
Activity [4]: 7%

Nc1cccc2c1C(=O)N(C1CCC(=O)NC1=O)C2=O (configuration not stated) [POMALIDOMIDE]
Time [2]: 15 h
Time [3]: 18 h
